Sampled rows, rich in hits. Any-hit rate of the full collection: about 1.6%.
TRAIL sens C8 = sensitizes caspase-8 expressing cells to TRAIL; inhibition (viability loss, TRAIL sensitization), % at 10 µM; hit rate 1% among 360,000; NB7+C8 cells + TRAIL, ATPlite viability luminescence;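 active means compounds causing at least 50% loss of cell viability in the single-dose screen, relative to plate controls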
FLuc act counter = firefly luciferase counter-screen for stimulation assays; ATPlite luciferase biochemical, luminescence, 10 min; 0 = ATP-free wells, 1 = DMSO control; 200,000 tested, under 10 active; P08659; activation factor at 10 µM;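 active means luciferase activation factor, scaled between plate controls, of at least 2 with compound at 10 µM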
Target sequence (P08659 whole entry, looked up): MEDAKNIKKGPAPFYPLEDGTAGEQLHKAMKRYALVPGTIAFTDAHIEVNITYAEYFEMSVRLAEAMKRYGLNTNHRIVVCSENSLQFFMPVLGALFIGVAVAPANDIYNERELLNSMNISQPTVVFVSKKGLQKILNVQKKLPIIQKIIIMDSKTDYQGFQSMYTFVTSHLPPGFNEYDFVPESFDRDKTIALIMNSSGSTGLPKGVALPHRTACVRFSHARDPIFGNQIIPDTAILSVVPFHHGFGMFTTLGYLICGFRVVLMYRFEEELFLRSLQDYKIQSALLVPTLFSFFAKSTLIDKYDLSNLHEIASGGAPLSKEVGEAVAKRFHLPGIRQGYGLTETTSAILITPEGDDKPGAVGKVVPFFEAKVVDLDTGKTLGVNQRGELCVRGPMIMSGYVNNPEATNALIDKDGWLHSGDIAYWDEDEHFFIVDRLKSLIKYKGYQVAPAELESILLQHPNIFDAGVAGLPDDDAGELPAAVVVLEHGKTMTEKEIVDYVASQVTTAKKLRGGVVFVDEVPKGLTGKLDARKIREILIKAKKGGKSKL
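Assay system: Luciferase/luciferin reagent mix; Medium: PBS as buffer for the ATP substrate; Dosing: test compounds dosed from 2 mM stocks in 100% DMSO; Times: 10 min, room temperature; Signal: luminescence from luciferase reaction; Read-out: luciferase activation; Controls: No-ATP low control, compound-free enzyme-plus-ATP high control.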
PPC-1+TRAIL kill = kills PPC-1 cancer cells in the presence of TRAIL; PPC-1 cells + TRAIL, ATPLite viability luminescence; cell killing (% activity), % at 4 µM or 5 µM; hit rate 0.41% among 220,000; AID 1443;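 active means cell killing above 50% in the first pass at 4 µM, then a duplicate retest at 5 µM averaging 50% or more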;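 further: plate controls were cells with TRAIL plus DMSO for no effect and medium-only wells lacking cells for full effect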
FLuc inhib CS = inhibits firefly luciferase, flagging false hits in luciferase inhibition screens | P08659 | ATPLite firefly luciferase biochemical luminescence, 10 min | inhibition, % at 10 µM | hit rate 1.5% among 200,000 | AID 1006;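 active means inhibition above about 50% when tested at 10 µM, limit read from the data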
Starred values were filed as active, the others as inactive; . = not tested or not shown.

SMILES	TRAIL sens C8	FLuc act counter	PPC-1+TRAIL kill	FLuc inhib CS
COc1ccc(Cc2c(C3CCCCC3)nc3ccc(Br)cn23)c(C)c1	3	.	.	.
CCc1ccc2oc(-c3cc(N)ccc3O)nc2c1	65*	0.1	15	88*
COc1ccc(-c2nc(CN3CCCCC3c3nccn3C)c(C)o2)c(C)c1C (configuration not stated)	-5	1.1	-1	-5
CC(C)n1c(-c2ccc(N(C)C)cc2)nc2ccccc21	42	0.6	14	42
CCOc1cccc(-c2nc3cc(C)ccc3o2)c1	14	0.3	-2	68*
Nc1ccccc1C=C1Cc2ccccc2C1=O	48*	.	.	.
O=C(N/N=C/c1cccs1)c1n[nH]c2c1CCC2	37	0.3	25	70*
Cc1c(Cl)cccc1Nc1nc(N)nc(CSCCO)n1	-13	1	-22	-1
CCCc1ccc(-c2ccc(F)c(N)c2)nc1	69*	0.1	38	90*
O=C(NC(=S)N1CCN(c2ccc([N+](=O)[O-])cc2)CC1)c1ccccc1Cl	-2	1	20	-4
CC(C)Cn1c(N)c(C(=O)COC(=O)CCNS(=O)(=O)c2ccccc2)c(=O)n(C)c1=O	1	.	.	.
C(=N\Nc1nn2cnnc2c2ccccc12)/c1ccco1	-1	0.9	35	12
COc1ccc2oc(=N)c(C(=O)Nc3ccccc3)cc2c1	21	0.4	17	64*
O=C(N/N=C/c1ccc(OC(F)F)cc1)C1=COCCO1	29	0.3	31	68*
Cn1c(O)c(N=NC(=O)c2ccco2)c2ccccc21	40	0.4	23	64*
CC(=O)Nc1cccc(C(=O)OCC(=O)c2ccccc2Cl)c1	-8	0.2	12	82*
CCSc1ccccc1C(=O)Nc1cc(C)on1	6	1.1	-12	-5
CN(CC(=O)Nc1c(Cl)cccc1Cl)C(=O)C1CCN(C(=O)Nc2ccccc2)CC1	1	.	.	.
C=CCOc1ccc2c(OC)c3ccoc3nc2c1OC	46	0.5	34	54*
COC(=O)C1=C(C)N(Cc2ccccc2)C(=NCCc2c[nH]c3ccccc23)N[C@H]1c1cccc(C(F)(F)F)c1	52*	.	.	.
COc1ccc(-c2nc(-c3ccncc3)no2)cc1	-1	.	.	.
COc1ccc(Nc2cccc3ccccc23)cc1	56*	.	.	.
O=C(NCCC1=CCCCC1)c1ccc(=O)oc1	-10	1	-5	-2
COc1cccc(-n2c(SCC(=O)N3CCCCC3)nc3c([nH]c4ccccc43)c2=O)c1	54*	1	4	-2
CCCOc1ccc(-c2nnc(N)s2)cc1	38	0.4	-7	60*
SMILES	TRAIL sens C8	FLuc act counter	PPC-1+TRAIL kill	FLuc inhib CS
Cc1cc2c(=Cc3ccc(N(C)C)cc3)c3ccccc3n2[n+]1C	31	.	.	.
CCCOc1ccc(CSc2nc3ccccc3[nH]2)cc1	53*	0.4	27	64*
O=C(N/N=C/c1ccccc1)c1n[nH]c2c1CCCC2	28	0.3	41	75*
CN1C=CC(=C2C(=O)c3ccccc3C2=O)C=C1	.	0.2	46	75*
CCOC(=O)C1(Cc2ccccc2Cl)CCN(C(=O)CCn2ccnc2C)CC1	-6	1.1	1	-6
Cc1ccc(-c2csc(N/N=C/c3ccco3)n2)cc1	1	1	14	-2
O=C(Nc1nnc(-c2ccccc2Cl)o1)c1ccco1	45	0.3	30	66*
CCOC(=O)N1N=C(c2ccccc2)CC1(O)C(F)(F)F (configuration not stated)	4	0.9	17	9
O=C(Nc1nc2c(s1)CCCC2)c1ccc2ncsc2c1	50	0.4	12	59*
Oc1c(CN2CCCCC2)cc(COCc2ccccc2)c2cccnc12	56*	1	15	-1
CCCn1c(SCC(=O)N(C)CC(=O)Nc2ccc(C)cc2)n[nH]c1=O	0	.	.	.
O=C(NCCCc1ccccc1)c1cccc(Br)c1	0	.	.	.
COc1ccccc1C(=O)O/N=C1/CCCc2c1ccc(OC)c2[N+](=O)[O-]	-1	1.1	9	-6
C/C(=N\NC(=O)c1csc(C)c1C)c1ccc(C)s1	13	0.9	12	7
CCN(C(=O)c1ccco1)c1nnc(-c2cccnc2)s1	19	.	.	.
CCOC(=O)N1CCN(c2ccc(S(=O)(=O)N3CCC(C)CC3)cc2[N+](=O)[O-])CC1	16	.	.	.
Cc1ccc(C(=O)c2c(C)oc3c2C(=O)C(=O)c2ccccc2-3)cc1	97*	1	17	2
COc1ccc2oc(=N)c(C(=O)Nc3ccc(C)cc3)cc2c1	16	.	.	.
Cc1cccc(-c2nc3cc([N+](=O)[O-])ccc3o2)c1	19	0.8	6	18
COc1cc(NC(=O)CNC(=O)Cn2cnc3sc(C)c(C)c3c2=O)cc(OC)c1OC	-7	.	.	.
COc1cccc(/C=N/Nc2nc3ccccc3[nH]2)c1O	44	.	46	.
C/C(=N\NC(=O)c1c(Cl)cnn1C)c1ccc(NC(=O)c2ccc(Br)o2)cc1	33	.	.	.
CC(C)N(C)c1ncnc2c1ncn2[C@H]1CN(CCc2ccccc2)C[C@@H](CO)O1	-2	.	.	.
COc1ccc(-c2sc3ccccc3c2-c2ccc(OCCN(C)C)cc2)cc1	79*	.	.	.
COC(=O)/C(=C(O)\C=C\c1ccccc1[N+](=O)[O-])c1nc2ccccc2[nH]1	9	.	.	.
Nc1ccc(/C=C/C(=O)c2ccco2)cc1	6	0.5	17	55*
COc1ccccc1Cc1c(-c2cccc(Cl)c2)nc2ccc(C)cn12	23	.	.	.
O=C(O)Cc1ccc(NC(=O)c2ccc(NC(=O)c3ccco3)cc2)cc1	4	1	-4	0
